Laboratory results reported in ChEMBL document CHEMBL5113395, “Azetidin-2-one-based small molecules as dual hHDAC6/HDAC8 inhibitors: Investigation of their mechanism of action and impact of dual inhibition profile on cell viability” (Eur J Med Chem, 2022).
Activity calls are given as the source filed them. The calls are words filed in the database; no cut-off is given here.

Assays:
Histone deacetylase 1 [1] = target: T1, Histone deacetylase 1 (Homo sapiens, UniProt Q13547); experiment: Inhibition of recombinant human full length C-terminal FLAG/His-tagged HDAC1 expressed in Sf9 insect cells using ZMAL (Z-(Ac)Lys-AMC as substrate measured after 90 mins by fluorescence plate reader analysis
T1 sequence (Q13547 whole entry): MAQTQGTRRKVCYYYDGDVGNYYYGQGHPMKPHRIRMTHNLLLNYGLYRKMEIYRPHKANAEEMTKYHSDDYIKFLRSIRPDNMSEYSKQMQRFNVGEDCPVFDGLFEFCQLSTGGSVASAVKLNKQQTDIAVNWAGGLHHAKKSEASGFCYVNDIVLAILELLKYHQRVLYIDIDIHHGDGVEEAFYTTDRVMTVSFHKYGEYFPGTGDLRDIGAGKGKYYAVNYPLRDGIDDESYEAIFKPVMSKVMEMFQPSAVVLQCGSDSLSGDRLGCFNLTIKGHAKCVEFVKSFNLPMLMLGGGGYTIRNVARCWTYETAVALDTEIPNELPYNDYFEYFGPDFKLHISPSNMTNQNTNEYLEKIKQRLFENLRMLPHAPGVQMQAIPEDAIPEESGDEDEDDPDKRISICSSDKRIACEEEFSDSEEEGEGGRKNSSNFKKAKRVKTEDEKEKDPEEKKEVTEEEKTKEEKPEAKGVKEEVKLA

[2] = target: T2, Protein deacetylase HDAC6 (Homo sapiens, UniProt Q9UBN7); experiment: Inhibition of recombinant human full length N-terminal GST-tagged HDAC6 expressed in Sf9 cells using ZMAL (Z-(Ac)Lys-AMC as substrate measured after 90 mins by fluorescence plate reader analysis
T2 sequence (Q9UBN7 whole entry): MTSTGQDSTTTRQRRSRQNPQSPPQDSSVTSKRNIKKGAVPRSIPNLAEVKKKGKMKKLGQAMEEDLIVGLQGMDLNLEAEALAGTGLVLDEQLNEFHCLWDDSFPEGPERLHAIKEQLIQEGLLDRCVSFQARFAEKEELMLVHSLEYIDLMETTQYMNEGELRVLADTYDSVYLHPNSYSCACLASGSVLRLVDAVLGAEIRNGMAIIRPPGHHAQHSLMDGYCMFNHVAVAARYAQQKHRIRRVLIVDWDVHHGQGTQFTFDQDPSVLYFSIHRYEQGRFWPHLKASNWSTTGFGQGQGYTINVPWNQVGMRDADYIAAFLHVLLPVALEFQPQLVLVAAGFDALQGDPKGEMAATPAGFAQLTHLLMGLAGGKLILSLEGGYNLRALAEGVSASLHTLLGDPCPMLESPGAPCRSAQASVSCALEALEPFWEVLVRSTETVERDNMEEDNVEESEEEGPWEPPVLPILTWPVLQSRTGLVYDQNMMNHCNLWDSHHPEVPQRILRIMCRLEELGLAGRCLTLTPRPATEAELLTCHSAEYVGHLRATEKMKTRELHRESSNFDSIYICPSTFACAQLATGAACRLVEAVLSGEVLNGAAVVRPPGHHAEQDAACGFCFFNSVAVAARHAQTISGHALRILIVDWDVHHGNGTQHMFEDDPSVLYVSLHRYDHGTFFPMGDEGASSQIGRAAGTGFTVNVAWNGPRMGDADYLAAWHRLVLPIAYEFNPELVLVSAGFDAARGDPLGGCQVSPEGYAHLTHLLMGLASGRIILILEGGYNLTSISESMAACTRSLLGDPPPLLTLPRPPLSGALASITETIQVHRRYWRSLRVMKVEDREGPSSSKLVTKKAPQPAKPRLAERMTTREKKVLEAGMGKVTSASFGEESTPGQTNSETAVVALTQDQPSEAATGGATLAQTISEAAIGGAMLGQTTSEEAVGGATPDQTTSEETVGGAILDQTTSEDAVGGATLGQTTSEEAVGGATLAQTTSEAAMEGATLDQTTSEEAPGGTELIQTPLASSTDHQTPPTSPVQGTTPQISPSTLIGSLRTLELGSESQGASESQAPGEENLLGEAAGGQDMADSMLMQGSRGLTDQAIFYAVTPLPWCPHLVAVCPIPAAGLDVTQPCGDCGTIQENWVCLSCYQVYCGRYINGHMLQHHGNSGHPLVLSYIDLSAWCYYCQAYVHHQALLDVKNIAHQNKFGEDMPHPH

[3] = Cytotoxicity against mouse NIH3T3 cells assessed as inhibition of cell growth by neutral red uptake assay
[4] = target: T3, Histone deacetylase 8 (Homo sapiens) (UniProt Q9BY41); experiment: Inhibition of recombinant human HDAC8 using FLUOR DE LYS as substrate preincubated for 15 mins followed by substrate addition at 50 uM measured after 1 hrs by fluorescence plate reader analysis relative to control; conditions: time 75.0 min
T3 sequence (whole entry): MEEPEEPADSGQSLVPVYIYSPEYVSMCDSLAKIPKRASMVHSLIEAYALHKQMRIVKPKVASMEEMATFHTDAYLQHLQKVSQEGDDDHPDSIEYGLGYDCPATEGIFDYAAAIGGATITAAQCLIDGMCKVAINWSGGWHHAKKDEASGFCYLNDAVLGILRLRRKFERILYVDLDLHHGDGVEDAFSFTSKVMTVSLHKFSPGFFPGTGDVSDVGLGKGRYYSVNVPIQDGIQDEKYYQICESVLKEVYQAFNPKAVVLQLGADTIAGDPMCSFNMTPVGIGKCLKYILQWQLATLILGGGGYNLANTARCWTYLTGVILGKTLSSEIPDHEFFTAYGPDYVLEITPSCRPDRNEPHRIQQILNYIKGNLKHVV
In short: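 Kit recombinant human HDAC8 (0.45 U/reaction) was preincubated 15 min with compound (0.5% DMSO; DMSO-only control). Fluor de Lys substrate was then added at 50 µM final and the reaction ran 1 h at 30 °C. It was quenched with 2 µM TSA in Developer II for a further 1 h at 30 °C, and fluorescence read at ex 370/em 450 nm. IC50 came from nonlinear dose–response fitting.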

HCT-116 = experiment: Antiproliferation activity against human HCT-116 cells assessed as reduction in cell viability at 5 to 50 uM measured after 48 hrs by MTT assay; format: functional, cell-based; conditions: dose 5-50 µM
In short: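 HCT116 cells in DMEM with 10% heat-inactivated FBS were seeded at 3×10^4 cells/well and treated in triplicate at 1, 5, 10 and 50 µM for 24 and 48 h. MTT at 0.5 mg/mL was added for 3 h, formazan was dissolved in DMSO, and absorbance was read at 570 nm.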

U-937 = experiment: Antiproliferation activity against human U-937 cells assessed as reduction in cell viability at 5 to 50 uM measured after 48 hrs by CCK-8 assay; format: functional, cell-based; conditions: dose 5-50 µM
In short: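 U937 cells were exposed in triplicate to 1, 5, 10 and 50 µM for 24 and 48 h. CCK-8 (WST-8) reagent was then added, with 3 h further incubation at 37 °C, and absorbance was read at 450 nm to give viability.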

Histone deacetylase 1 [5] = target: T1, Histone deacetylase 1; experiment: Inhibition of recombinant human full length C-terminal FLAG/His-tagged HDAC1 expressed in Sf9 insect cells using ZMAL (Z-(Ac)Lys-AMC as substrate at 50 uM measured after 90 mins by fluorescence plate reader analysis relative to control
Histone deacetylase 1 [6] = target: T1, Histone deacetylase 1; experiment: Inhibition of recombinant human full length C-terminal FLAG/His-tagged HDAC1 expressed in Sf9 insect cells using ZMAL (Z-(Ac)Lys-AMC as substrate at 10 uM measured after 90 mins by fluorescence plate reader analysis relative to control
Histone deacetylase 1 [7] = target: T1, Histone deacetylase 1; experiment: Inhibition of recombinant human full length C-terminal FLAG/His-tagged HDAC1 expressed in Sf9 insect cells using ZMAL (Z-(Ac)Lys-AMC as substrate at 1 uM measured after 90 mins by fluorescence plate reader analysis relative to control
[8] = target: T4, Protein deacetylase HDAC6 (Homo sapiens) (UniProt Q9UBN7); experiment: Inhibition of recombinant human full length N-terminal GST-tagged HDAC6 expressed in Sf9 cells using ZMAL (Z-(Ac)Lys-AMC as substrate at 50 uM measured after 90 mins by fluorescence plate reader analysis relative to control
T4 sequence (whole entry): T2 sequence (Q9UBN7 whole entry)

[9] = target: T4, Protein deacetylase HDAC6 (Homo sapiens); experiment: Inhibition of recombinant human full length N-terminal GST-tagged HDAC6 expressed in Sf9 cells using ZMAL (Z-(Ac)Lys-AMC as substrate at 10 uM measured after 90 mins by fluorescence plate reader analysis relative to control
[10] = target: T4, Protein deacetylase HDAC6 (Homo sapiens); experiment: Inhibition of recombinant human full length N-terminal GST-tagged HDAC6 expressed in Sf9 cells using ZMAL (Z-(Ac)Lys-AMC as substrate at 1 uM measured after 90 mins by fluorescence plate reader analysis relative to control

| SMILES | IC50 (Histone deacetylase 1 [1]) | IC50 [2] | inhibition (Histone deacetylase 1 [5]) | inhibition (Histone deacetylase 1 [6]) | inhibition (Histone deacetylase 1 [7]) | other results |
| --- | --- | --- | --- | --- | --- | --- |
| Cc1cccc(C2CC(=O)N2C2CCN(C(=O)NCc3ccc(C(=O)NO)cc3)CC2)c1 (racemic) | 3.1 µM | 0.399 µM | – | – | – | CC50 [3]: 100 µM |
| O=C(NO)c1ccc(COC(=O)N2CCC(N3CC(c4ccccc4)(c4ccccc4)C3=O)CC2)cc1 | 4.1 µM | 0.0185 µM | – | – | – | inhibition [4]: 13%; CC50 [3]: 80 µM |
| COc1ccc(Cn2ccc3ccc(C(=O)NO)cc32)cc1 | – | – | – | – | – | Activity (HCT-116): Active; Activity (U-937): Active |
| O=C(NO)c1ccc(CNC(=O)N2CCC(N3C(=O)CC3c3cccc(Cl)c3)CC2)cc1 (racemic) | 15.1 µM | 0.27 µM | – | – | – | – |
| O=C(CCCCCCC(=O)Nc1ccccc1)NO | – | – | – | – | – | Activity (HCT-116): Active; Activity (U-937): Active |
| O=C(NO)c1ccc(CCC(=O)N2CCC(N3C(=O)[C@H](c4ccccc4)[C@H]3c3ccccc3)CC2)cc1 (racemic) | – | – | 83.6% | 48.7% | 17.2% | inhibition [8]: 102%; inhibition [9]: 97.1%; inhibition [10]: 69.7% |
| O=C(CCc1ccc(C(=O)N2CCC(N3C(=O)[C@H](c4ccccc4)[C@H]3c3ccccc3)CC2)cc1)NO (racemic) | – | – | 89.5% | 66.4% | 22.3% | inhibition [8]: 98.4%; inhibition [9]: 85.7%; inhibition [10]: 35.9% |
| O=C(NO)c1ccc(CC(=O)N2CCC(N3C(=O)[C@H](c4ccccc4)[C@H]3c3ccccc3)CC2)cc1 (racemic) | 5.14 µM | 0.121 µM | – | – | – | CC50 [3]: 48 µM |
| O=C(/C=C/c1ccc(C(=O)N2CCC(N3C(=O)[C@H](c4ccccc4)[C@H]3c3ccccc3)CC2)cc1)NO (racemic) | – | 0.168 µM | 97.3% | 93.4% | 61% | – |
| O=C(NO)c1ccc(/C=C/C(=O)N2CCC(N3C(=O)[C@H](c4ccccc4)[C@H]3c3ccccc3)CC2)cc1 (racemic) | – | 0.13 µM | 100% | 90.1% | 49.7% | – |
| O=C(NO)c1ccc(NC(=O)N2CCC(N3C(=O)[C@H](c4ccccc4)[C@H]3c3ccccc3)CC2)cc1 (racemic) | 1.27 µM | 0.203 µM | – | – | – | – |
| O=C(Cc1ccc(NC(=O)N2CCC(N3C(=O)[C@H](c4ccccc4)[C@H]3c3ccccc3)CC2)cc1)NO (racemic) | – | – | 82.7% | 53.3% | 23.6% | inhibition [8]: 103%; inhibition [9]: 94.2%; inhibition [10]: 60.2% |
